Test results reported in ChEMBL document CHEMBL1122166, “Beta-adrenergic blocking agents. 22. 1-Phenoxy-3-[[(substituted-amido) alkyl]amino]-2-propanols” (J Med Chem, 1982).

Columns and labels:
[1] = target: T1, Adrenergic receptor beta (Homo sapiens) (UniProt P08588+P07550+P13945); assay: In vivo beta adrenergic receptor blocking potency was determined by inhibition of tachycardia produced by isoproterenol (0.2 mg/kg iv) in cat preparation; type: functional, organism-based
Procedure, shortened: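 Test agent infused over 30 min at three to five dose levels. Challenge was a submaximal isoproterenol dose (0.2 μg/kg iv). Mean log values were taken from two or three tests, with standard errors of the means.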

[2] = target: T1, Adrenergic receptor beta (Homo sapiens); assay: In vivo beta adrenergic receptor blocking potency was determined by inhibition of depressor response produced by isoproterenol (0.2 mg/kg iv) in cat preparation; type: functional, organism-based
Procedure, shortened: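 Test agent infused over 30 min at three to five dose levels against a submaximal isoproterenol challenge (0.2 μg/kg iv). The percent blockade of the isoproterenol vasodepressor response was estimated at the dose level derived from the tachycardia inhibition estimate.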

[3] = target: T1, Adrenergic receptor beta (Homo sapiens); assay: In vivo beta adrenergic receptor blocking potency was determined by inhibition of tachycardia produced by isoproterenol (0.2 µg/kg iv) in cat preparation; conditions: Felis catus; target entry is the homologue from another species
[4] = Felis catus; in the assay text read “0.2 µg/kg iv” for “0.2 mg/kg iv”; target entry is the homologue from another species
[5] = Felis catus; target entry is the homologue from another species; in the assay text read “0.2 µg/kg iv” for “0.2 mg/kg iv”

Row | Compound | ED50 [1, 4] [mg/kg] | inhibition [2, 4] [%] | ED50 [3] [mg/kg] | inhibition [2, 5] [%] | ED50 [1, 5] [mg/kg]
1 | CC(CNC(=O)Cc1ccccc1)NCC(O)COc1ccccc1C#N (stereo unspecified) | 0.004 | 10 | – | – | –
2 | O=C(NCCNCC(O)COc1ccccc1)NC1CCCCC1 (stereo unspecified) | – | – | 0.282 | 6 | –
3 | C=CCOc1ccccc1OCC(O)CNCCNC(=O)Nc1ccccc1 (stereo unspecified) | – | – | – | 24 | 0.037
4 | CC(C)C(=O)NCC(C)(C)NCC(O)COc1ccccc1 (stereo unspecified) | – | – | – | 0 | 0.003
5 | O=C(NCCNCC(O)COc1ccccc1[N+](=O)[O-])Nc1ccccc1 (stereo unspecified) | 0.052 | 14 | – | – | –
6 | O=C(NCCNCC(O)COc1ccccc1)c1ccc(O)c(O)c1 (stereo unspecified) | – | – | – | 0 | 0.014
7 | CCCCNC(=O)NCCNCC(O)COc1ccccc1C#N (stereo unspecified) | 0.304 | 0 | – | – | –
8 | CC(C)(C)C(=O)NCCNCC(O)COc1ccccc1[N+](=O)[O-] (stereo unspecified) | 0.011 | – | – | 25 | –
9 | CCCCCC(=O)NCC(C)NCC(O)COc1ccccc1 (stereo unspecified) | 0.005 | 0 | – | – | –
10 | N#Cc1ccccc1OCC(O)CNCCNC(N)=O (stereo unspecified) | 0.06 | – | – | 21 | –
11 | Cc1c(N)cc(S(=O)(=O)NCCNCC(O)COc2ccccc2)cc1[N+](=O)[O-] (stereo unspecified) | – | 34 | 0.217 | – | –
12 | O=C(NCCNCC(O)COc1ccccc1Cl)Nc1ccccc1 (stereo unspecified) | – | 4 | – | – | 0.037
13 | CC(C)C(=O)NCCNCC(O)COc1ccccc1[N+](=O)[O-] (stereo unspecified) | – | – | – | 5 | 0.006
14 | O=C(NCCNCC(O)COc1ccccc1)c1cc(O)ccc1O (stereo unspecified) | 0.616 | 0 | – | – | –
15 | O=C(NCCNCC(O)COc1ccccc1)c1ccccc1Cl (stereo unspecified) | 0.161 | 0 | – | – | –
16 | CNC(=O)NCCNCC(O)COc1ccccc1C#N (stereo unspecified) | 0.044 | 18 | – | – | –
17 | CC(CNC(=O)Cc1ccccc1Cl)NCC(O)COc1ccccc1[N+](=O)[O-] (stereo unspecified) | – | 34 | – | – | 0.007
18 | CC(C)(OC(=O)NCCNCC(O)COc1ccccc1)c1ccc(Cl)cc1 (stereo unspecified) | 0.078 | 25 | – | – | –
19 | CC(C)NC(=O)NCCNCC(O)COc1ccccc1C#N (stereo unspecified) | – | – | – | 0 | 0.168
20 | C=CCOc1ccccc1OCC(O)CNC(C)CNC(=O)Cc1ccccc1 (stereo unspecified) | – | – | – | 30 | 0.019
21 | CC(CNC(=O)C(C)C)NCC(O)COc1ccccc1 (stereo unspecified) | 0.005 | – | – | 37 | –
22 | CN(C)c1ccccc1C(=O)NCCNCC(O)COc1ccccc1 (stereo unspecified) | – | 0 | – | – | 0.465
23 | N#Cc1ccccc1OCC(O)CNCCNC(=O)Nc1ccccc1[N+](=O)[O-] (stereo unspecified) | 0.097 | 11 | – | – | –
24 | CC(C)(CNC(=O)Cc1ccccc1)NCC(O)COc1ccccc1 (stereo unspecified) | 0.011 | – | – | 0 | –
25 | CC(CNC(=O)Cc1ccccc1)NCC(O)COc1ccccc1 (stereo unspecified) | 0.003 | – | – | 0 | –

More lines, now with the values ahead:

Row | ED50 [1, 4] [mg/kg] | inhibition [2, 4] [%] | ED50 [3] [mg/kg] | inhibition [2, 5] [%] | ED50 [1, 5] [mg/kg] | Compound
26 | 0.015 | 7 | – | – | – | CC(=O)NCCNCC(O)COc1ccccc1 (stereo unspecified)
27 | – | 0 | – | – | 0.022 | O=C(NCCNCC(O)COc1ccccc1)C1CC1 (stereo unspecified)
28 | 0.017 | – | – | 8 | – | O=C(Cc1ccc(Cl)cc1)NCCNCC(O)COc1ccccc1 (stereo unspecified)
29 | 0.029 | 0 | – | – | – | O=C(Cc1ccccc1)NCCNCC(O)COc1ccccc1 (stereo unspecified)
30 | 0.038 | – | – | 0 | – | O=C(COc1ccccc1)NCCNCC(O)COc1ccccc1 (stereo unspecified)
31 | – | 0 | 0.21 | – | – | CC(C)C(=O)NCCCNCC(O)COc1ccccc1 (stereo unspecified)
32 | 0.012 | 0 | – | – | – | NC(=O)NCCNCC(O)COc1ccccc1 (stereo unspecified)
33 | 0.84 | – | – | 3 | – | CCCCCCCCC(=O)NCCNCC(O)COc1ccccc1 (stereo unspecified)
34 | – | 8 | – | – | 0.022 | CCCCNC(=O)NCCNCC(O)COc1ccccc1 (stereo unspecified)
35 | – | – | – | 0 | 0.024 | CCNC(=O)NCCNCC(O)COc1ccccc1 (stereo unspecified)
36 | 0.099 | – | – | 0 | – | CC(C)NC(=O)NCCNCC(O)COc1ccccc1 (stereo unspecified)
37 | – | 0 | – | – | 0.02 | O=C(NCCNCC(O)COc1ccccc1)C1CCCCC1 (stereo unspecified)
38 | 0.008 | – | – | 9 | – | CC(C)S(=O)(=O)NCCNCC(O)COc1ccccc1 (stereo unspecified)
39 | 0.159 | – | – | 0 | – | CCCCCC(=O)NCCNCC(O)COc1ccccc1 (stereo unspecified)
40 | – | 5 | – | – | 0.024 | C=CCNC(=O)NCCNCC(O)COc1ccccc1 (stereo unspecified)
41 | 0.039 | 0 | – | – | – | CS(=O)(=O)NCCNCC(O)COc1ccccc1 (stereo unspecified)
42 | 0.016 | 0 | – | – | – | COCC(=O)NCCNCC(O)COc1ccccc1 (stereo unspecified)
43 | – | – | – | 16 | 0.044 | CC(=O)NCCCCCCNCC(O)COc1ccccc1 (stereo unspecified)
